Only some compounds are listed: those with a hit (about 3.7% of all), similar ones and a draw of the others.
KCNQ1 block – inhibitors of human KCNQ1 channel, primary screen, cell-based, thallium flux, high-throughput. B-score at 10 µM. 310,000 compounds, 1.3% hits. CHO-K1 KCNQ1, FluxOR thallium flux fluorescence; active compounds read high;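 active = compounds whose thallium flux B-score, printed positive for inhibition, exceeds three library SD while starting fluorescence stays within three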;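 note: channel opened by potassium depolarization with thallium stimulus after 20 min compound exposure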
KCNK9 inh – KCNK9 potassium channel inhibitors, primary screen, HEK293 cells, thallium flux | Potassium channel subfamily K member 9 (Homo sapiens), Q9NPC2 | FluxOR thallium flux fluorescence; active compounds read low | B-score at 10 µM | 310,000 compounds, 1.2% hits | AID 488922, 2010;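 active = ratio B-score over 3 SD below the library mean, with starting fluorescence within 5 SD of its mean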;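 note: negative B-score means less thallium flux so channel inhibition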
KCNK3 block – human KCNK3 channel inhibitors, primary screen, CHO cells, FluxOR thallium flux, B-score | Potassium channel subfamily K member 3 (Homo sapiens), O14649 | B-score at 10 µM | 340,000 compounds, 0.84% hits | FluxOR fluorescence; active compounds read low;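 active = B-score under library mean minus 4 SD, starting fluorescence ratio at most library mean plus 5 SD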;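 note: more negative B-score means stronger inhibition of thallium flux through KCNK3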
KCNQ1 act – potentiators or activators of KCNQ1 channel, primary screen, cell-based, thallium flux, high-throughput. 310,000 compounds, 0.35% hits. B-score at 10 µM. CHO-K1 KCNQ1, thallium flux FluxOR fluorescence; active compounds read high;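 active = fluorescence ratio B-score, a plate-corrected score, at least three library SD, with initial intensity B-score within 5 SD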
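assay system = CHO-K1 cells stably expressing KCNQ1 | medium = assay buffer, equal DMSO in all wells | timing = 37 °C overnight plating, 90-min dark dye load, 20-min compound pretreatment | measured by = kinetic FluxOR thallium fluorescence, 10-s 1-Hz baseline, 110-s post-stimulus read | measure = fluorescence change relative to baseline, converted to B score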
hERG rescue – hERG rescue from dofetilide block, primary screen, cell-based, CHO-hERG, FluxOR thallium flux, dofetilide IC70 | Voltage-gated inwardly rectifying potassium channel KCNH2 (Homo sapiens), Q12809 | activation (rescue from dofetilide block), less the hit threshold, % at 10 µM | dofetilide IC70 present | 310,000 compounds, 0.51% hits;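 active = activation above the mean of controls blocked by dofetilide plus 5 SD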;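 note: thallium influx through hERG after potassium depolarization seen as dye fluorescence rise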
Kir21 inh – inhibitors of mouse Kir2.1 inward-rectifier potassium channel; 310,000 compounds, 0.85% hits; B-score at 10 µM; HEK293-Kir2.1, FluxOR thallium flux fluorescence; active compounds read low; Inward rectifier potassium channel 2 (Mus musculus), P35561;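 active = fluorescence ratio B-score at or below minus 3 SD of library scores, with starting-brightness B-score within 2 SD, cut at about -4.2 in these data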;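 note: channel flux triggered by added potassium and thallium sulfate stimulus; B-score of peak minus minimum fluorescence over baseline after thallium stimulus; more negative B-score means stronger Kir2.1 block with less thallium influx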
KCNK9 inh conf – KCNK9 potassium channel inhibitors, confirmation, HEK293 cells, thallium flux, duplicate. shares compounds with KCNK9 inh. FluxOR thallium flux fluorescence. inhibition, % at 10 µM. 4,900 compounds, 43% hits;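 active = thallium signal inhibited by more than 5 SD of the compound-free buffer control wells, on both duplicate plates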;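 note: 0% = assay buffer control wells without compound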
Kir21 sel – mouse Kir2.1 channel inhibition, confirmation, selectivity assay for KCNK9 modulator project, cell-based, HEK293, thallium flux; inhibition, % at 10 µM; shares compounds with KCNK9 inh; 4,900 compounds, 4% hits; AID 492993, 2010; Kir2.1 cells, FluxOR thallium flux fluorescence;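 active = thallium signal drop more than 5 SD beyond the mean of the no-compound control wells, seen in both duplicate plates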;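 note: signal is fluorescence rise after thallium addition divided by baseline fluorescence; plate controls were assay buffer only for no effect and full block by chlorpromazine control for full effect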
HEK293 Tl ctr – thallium flux in non-induced HEK293 cells, confirmation, counter-screen for KCNK9 inhibitor project, cell-based, second counter screen, non-induced KCNK9-HEK293; shares compounds with KCNK9 inh; FluxOR thallium flux; inhibition, % at 10 µM; 4,900 compounds, 40% hits; AID 492997, 2010;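 active = thallium signal drop beyond 5 SD of the untreated control mean, on both duplicate plates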;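 note: plate controls were buffer only IC0 wells for no effect and SID17386958 at its maximal inhibitory level for full effect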
* = called active by the depositor; i = inactive; · = no result given.

SMILES	KCNQ1 block	KCNK9 inh	KCNK3 block	KCNQ1 act	hERG rescue	Kir21 inh	KCNK9 inh conf	Kir21 sel	HEK293 Tl ctr
CC(=O)Nc1ccc(NC(=O)CSCc2ccccc2Cl)cc1	i	i	i	i	-8	-0.25	·	·	·
O=C(c1ccc2c(=O)n3c(nc2c1)CCCCC3)N1CCc2ccccc21	i	i	i	i	-19	-0.11	·	·	·
CCS(=O)(=O)c1ccc(O)c(NC(=O)CC2(CC(=O)O)CCCC2)c1	i	i	i	i	-10	1.6	·	·	·
O=C(NCC1CCCO1)c1cc2c([nH]c3ccccc32)c(-c2cccc(Cl)c2)n1 (stereo not given)	12*	-11*	i	i	-35	-1.9	i	i	i
COc1ccc(-c2oc3ccccc3c(=O)c2OCC(=O)O)cc1	i	i	i	i	-9	1	·	·	·
CCc1noc(C)c1C(=O)Nc1nnc(C2CCCCC2)s1	i	i	·	i	-12	-0.04	·	·	·
Oc1ccc(/C=N/NC2=NCCCCC2)cc1	i	i	i	i	-2	1.9	·	·	·
CC(NC(=O)c1ccc(CS(=O)(=O)c2cccc(C(F)(F)F)c2)o1)c1ccc2c(c1)OCCO2 (stereo not given)	i	i	i	i	-12	0.19	i	i	i
Cc1ccccc1OCCN1CCC(Cc2ccccc2)CC1	i	i	i	i	-14	-1.9	i	i	i
COc1ccccc1CC(=O)c1ccc(OCc2ccccc2)cc1	i	i	i	i	-15	-0.76	i	i	i
C[C@@H]1CN(S(=O)(=O)C(C)(C)C)[C@H](CCO)/C1=C\c1ccccc1	·	·	i	·	·	·	·	·	·
CCc1nnc(NC(=O)CCC2CCCCC2)s1	i	i	i	i	-3	1.4	·	·	·
O=C(Cc1cccc2ccccc12)Nc1nc(-c2cccc([N+](=O)[O-])c2)cs1	i	i	i	i	-11	-0.86	·	·	·
O=C(CN1CCN(C(=O)C2COc3ccccc3O2)CC1)Nc1ccc(F)cc1 (stereo not given)	i	i	i	i	-8	0.09	·	·	·
CC1(C)Cc2ccccc2C(NN=C2CCCC2)=N1	i	i	i	i	-8	-0.03	·	·	·
Cc1ccc(-c2nnc(CSc3nnc(COc4ccccc4)n3-c3ccccc3)o2)cc1	i	i	i	i	-16	-2.2	·	·	·
Cc1ccnc(N2C(=O)c3ccccc3C2=O)c1	i	i	i	i	-8	0.07	·	·	·
CCOC(=O)[C@@H]1[C@H]2COc3ccccc3[C@@H]2N2C(=O)N(c3cccc(Cl)c3)C(=O)[C@@]12C	i	-12*	i	i	-14	-0.07	56%*	i	35%*
Cc1sc2ncnc(SCc3ccc(C(=O)O)cc3)c2c1C	i	i	i	i	-5	0.42	·	·	·
Cc1ccc(C)c(NC(=O)c2oc(=O)c3ccccc3c2-c2ccccc2)c1	i	-15*	i	i	-9	-0.93	64%*	i	44%*
Cc1ccc(N=Nc2c(O)ccc3n[nH]nc23)cc1	i	i	i	i	-9	2.8	i	i	i

Screens: PubChem BioAssay, Johns Hopkins Ion Channel Center
